pCIP destab = compounds decreasing mouse p/CIP protein stability; Q05BA5; F442A p/CIP-EGFP cells, EGFP fluorescence, 16 h; decrease of EGFP signal, % at 10 µM; 290,000 tested, 0.01% active; AID 1984;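 active means EGFP signal decrease of at least 30% at 10 µM or well 3 SD below plate mean, unless failing retest; inactive means the rest, including hits failing retest or dose response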
Target sequence (Q05BA5 1-1403): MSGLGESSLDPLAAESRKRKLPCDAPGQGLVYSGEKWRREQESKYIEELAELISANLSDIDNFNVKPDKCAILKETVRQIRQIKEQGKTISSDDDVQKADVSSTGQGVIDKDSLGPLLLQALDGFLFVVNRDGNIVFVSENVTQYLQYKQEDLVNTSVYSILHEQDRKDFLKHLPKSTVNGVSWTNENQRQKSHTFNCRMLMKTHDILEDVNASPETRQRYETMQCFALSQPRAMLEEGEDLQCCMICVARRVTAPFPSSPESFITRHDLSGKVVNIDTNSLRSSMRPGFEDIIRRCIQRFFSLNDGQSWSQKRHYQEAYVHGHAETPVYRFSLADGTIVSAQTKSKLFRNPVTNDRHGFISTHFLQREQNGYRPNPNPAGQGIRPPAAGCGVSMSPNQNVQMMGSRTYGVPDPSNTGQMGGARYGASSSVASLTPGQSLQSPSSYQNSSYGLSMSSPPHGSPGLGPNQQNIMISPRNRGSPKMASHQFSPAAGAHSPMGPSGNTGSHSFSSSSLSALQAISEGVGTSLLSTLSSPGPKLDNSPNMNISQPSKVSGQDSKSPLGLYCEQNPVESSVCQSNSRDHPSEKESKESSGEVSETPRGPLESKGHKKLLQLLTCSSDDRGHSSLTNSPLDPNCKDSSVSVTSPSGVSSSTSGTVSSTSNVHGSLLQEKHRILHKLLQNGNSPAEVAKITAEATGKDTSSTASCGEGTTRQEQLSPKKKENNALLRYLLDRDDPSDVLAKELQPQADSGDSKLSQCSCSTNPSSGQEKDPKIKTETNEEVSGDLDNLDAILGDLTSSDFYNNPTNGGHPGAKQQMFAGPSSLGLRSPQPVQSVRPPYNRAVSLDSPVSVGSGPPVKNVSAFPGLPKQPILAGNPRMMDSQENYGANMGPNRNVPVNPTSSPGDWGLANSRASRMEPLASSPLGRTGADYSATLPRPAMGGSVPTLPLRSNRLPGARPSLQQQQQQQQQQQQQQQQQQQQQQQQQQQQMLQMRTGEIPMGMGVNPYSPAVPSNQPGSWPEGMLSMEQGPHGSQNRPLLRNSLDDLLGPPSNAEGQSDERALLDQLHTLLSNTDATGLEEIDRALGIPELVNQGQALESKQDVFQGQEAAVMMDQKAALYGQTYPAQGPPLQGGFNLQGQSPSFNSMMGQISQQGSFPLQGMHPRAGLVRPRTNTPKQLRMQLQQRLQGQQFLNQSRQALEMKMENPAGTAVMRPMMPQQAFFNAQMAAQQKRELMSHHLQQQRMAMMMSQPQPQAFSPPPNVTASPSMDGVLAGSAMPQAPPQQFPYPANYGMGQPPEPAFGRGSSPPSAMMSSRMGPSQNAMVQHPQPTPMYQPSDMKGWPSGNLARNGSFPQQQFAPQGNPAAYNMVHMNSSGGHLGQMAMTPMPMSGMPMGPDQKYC
Dynein cargo inh = dynein cargo transport inhibition | AID 1381 | 3617.4 mouse cells, GR-EGFP nuclear translocation imaging; test concentration mostly 20 µM; stimulated with dexamethasone, 1 µM; hits give low values | z-score, hits read low | 220,000 tested, 0.47% active;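 active means plate z-score of nuclear minus cytoplasmic receptor signal below a set negative limit, without overly bright fluorescence or cell loss, cut at about -3.5 in these data, passing the limit was not always enough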;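 further: z-score of nuclear minus cytoplasmic ring GR-EGFP intensity difference per well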
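Buffer or medium: tet-free, stripped-serum medium; Also added: dexamethasone, 1.0 µM final; Technique: high-content fluorescence imaging after fixation; Times: 48 h induction, 1 h compound, 30 min dex at 37 °C; Read-out: per-cell GR-EGFP intensity, nucleus versus surrounding cytoplasmic ring, well-averaged.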
RAM inhibit = yeast RAM network inhibition | S. cerevisiae dse1pr::URA3 reporter, 5-FOA growth OD615, 2 d; analog-sensitive cbk1-as2 kinase mutant strain | inhibition, % at 50 µM | 190,000 tested, 1.8% active;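 active means inhibition above a set limit, 3 SD over mean compound inhibition, cut at about 8.4% in these data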;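 further: 0% = DMSO-only wells with no growth and 100% = 10 µM 1-NA-PP1 full growth; inhibition rescues growth on 5-FOA so higher OD means more RAM inhibition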
NCF1 inh = inhibitors of human p47phox binding; P14598; p47phox/p22phox peptide binding, fluorescence polarization, 2 h; AID 1274; inhibition, % at 24.7 µM; 220,000 tested, 0.53% active;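 active means inhibition above about 30%, limit read from the data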;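 further: 0% = p47phox with labelled peptide and 100% = labelled peptide alone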
* hit, by the source's call; . = no result given. Only some compounds are listed: those with a hit (about 1.9% of all), similar ones and a draw of the others.

SMILES | pCIP destab | Dynein cargo inh | RAM inhibit | NCF1 inh
CC(C)CC(NC(=O)OC(C)(C)C)c1cn([C@@H](CCC(=O)OC(C)(C)C)C(=O)N2CCN(C(=O)OC(C)(C)C)CC2)nn1 (stereo partly drawn) | -5 | -0.23 | 3 | -4
CN(C)S(=O)(=O)c1ccc(Cl)c(NC(=O)CSc2nc3c(cc2C#N)C(=O)CC(C)(C)C3)c1 | -10 | -0.58 | 9.1* | -7
CSc1ccccc1-c1nnc(-c2ccccc2)o1 | -2 | 3.2 | 2 | 0
Nc1ccc(NC(=O)c2cccs2)c(Cl)c1 | -5 | 0.97 | 1 | -3
CC1Nc2ccccc2C(=O)N1NC(=O)c1ccc(Br)cc1 (stereo not drawn) | -11 | 0.17 | 1 | -3
CCOC(=O)c1sc(=S)sc1SCc1cccc(C(F)(F)F)c1 | -3 | -1.3 | 8.9* | -5
Cc1cc(NC(=O)c2ccc(Cl)cc2)no1 | -4 | 0.93 | 0 | 48*
O=C1C2C3CCC(CC3)C2C(=O)N1c1ccccc1 (stereo not drawn) | -2 | . | . | .
NC(=O)CCn1c(=O)oc2ccccc21 | -6 | -0.15 | 0 | 68*
COc1ccc(C)cc1NC(=O)CSc1nnc(COc2ccccc2)n1Cc1ccco1 | 6 | 0.54 | 9.5* | -15
COc1ccc(CCNC(=O)CCC(=O)N2CC(C)Oc3ccccc32)cc1OC (stereo not drawn) | 4 | . | . | .
COc1cc(/C=C(/C#N)C(=O)NCCCc2ccccc2)ccc1OCC(=O)O | -1 | . | . | .
O=C(OCC(=O)N1CCN(C(=O)c2ccco2)CC1)c1cc(-c2ccco2)nc2ccccc12 | -2 | -0.84 | 7 | 0
COC(=O)c1cccc(S(=O)(=O)N(Cc2ccco2)Cc2cc3cc(OC)c(OC)cc3[nH]c2=O)c1 | -2 | 0.026 | 8.9* | -10
C=CCN(C(=O)CNC(=O)c1ccco1)C(C(=O)NC1CCCCC1)c1ccccc1 (stereo not drawn) | -8 | -0.52 | 9.2* | 2
CC1=CC(C)(C)N(C(=O)CNC2CCCC2)c2cc(C)ccc21 | -1 | -0.98 | 0 | 1
O=C(CN1C(=O)c2cccc([N+](=O)[O-])c2C1=O)NCc1ccccc1 | -8 | . | . | .
O=C1ON=C(c2ccccc2)/C1=C/c1ccccc1 | -9 | . | . | .
CCOC(=O)c1ccc(N2C(=O)CC(Nc3ccc(O)cc3)C2=O)cc1 (stereo not drawn) | -4 | -1.5 | . | 35*
COc1ccccc1NS(=O)(=O)c1ccc(Cl)c(NC(=O)c2sc3cc(Cl)ccc3c2Cl)c1 | -3 | -0.7 | 9.0* | -16
COc1ccccc1N=c1oc2c(OC)cccc2cc1C(=O)NCc1ccco1 | -9 | -0.75 | 1 | 0
COc1ccc(N2CCN(CCCNC(=O)C(=O)c3c[nH]c4ccccc34)CC2)cc1 | -1 | . | . | .
O=C1c2ccccc2C(=O)C12OC2c1ccc(Cl)cc1Cl (stereo not drawn) | -1 | -4.6* | 3 | -7
Cc1ccccc1NC(=O)COC(=O)c1c[nH]c(=O)[nH]c1=O | -2 | 2.3 | 2 | 5
CN(CCOCCOc1ccc(Cl)cc1Br)Cc1ccccc1 | 38* | -1 | 0 | -3
SMILES | pCIP destab | Dynein cargo inh | RAM inhibit | NCF1 inh
CCOc1ccc(-n2c(SCC(=O)N3CCc4ccccc43)nnc2-c2c[nH]c3ccccc23)cc1 | 0 | -1 | 3 | 48*
CCOc1ccccc1N(C(=O)Nc1ccc(Cl)cc1)C1=NCCS1 | -4 | 0.53 | -1 | -10
COc1ccc(CCN2C(=O)c3[nH]nc(-c4ccccc4O)c3C2c2cccc(Cl)c2)cc1 (stereo not drawn) | -8 | 1.5 | 7 | -20
Cc1cc(C)cc(Nc2nc3c(S(=O)(=O)c4ccccc4)nnn3c3ccccc23)c1 | -1 | -0.33 | 2 | 34*
O=c1[nH]c2ccc(NCc3ccccc3OCc3ccc(Cl)cc3)cc2[nH]1 | -2 | . | . | .
CC1=C[C@H](C)[C@H](c2c(F)cccc2Cl)CC1=O | 3 | . | . | .
COc1ccc(Oc2nc(SC)nc3ccsc23)cc1 | 5 | -0.07 | 0 | 41*
N#Cc1ccccc1Sc1ccccc1C(=O)OCc1nnc(-c2ccccc2)o1 | 4 | 0.94 | 10* | -20
O=[N+]([O-])c1ccc(Nc2nc(N/N=C\c3ccc4c(c3)OCO4)nc(N3CCCCC3)n2)cc1 | -14 | -0.091 | 11* | -1
CCOc1ccc(S(=O)(=O)N(CC(=O)NCc2ccncc2)c2ccc(C)cc2)cc1 | -3 | . | . | .
CC(=O)c1ccc(OCCCC(=O)NC2CCCc3ccccc32)cc1 (stereo not drawn) | -2 | -0.43 | 1 | -75
O=c1cnnc(N/N=C/c2c[nH]c3ccccc23)[nH]1 | 1 | -0.92 | 3 | 99*
COc1ccccc1C(=O)NCc1ccc(-c2nc3ccccc3s2)cc1 | -9 | -0.46 | 9.1* | -7
Cc1cccc(NC(=O)C(C)C(=O)c2ccccc2)c1 (stereo not drawn) | 6 | . | . | .
Nc1c(C(=O)NCc2ccc3c(c2)OCO3)c2nc3ccccc3nc2n1CCCN1CCOCC1 | -2 | 0.15 | 9.8* | -23
COc1ccccc1C(=O)NCC(=O)NNc1ncnc(N)c1[N+](=O)[O-] | -2 | -0.0053 | 4 | -15
COCCNC(=O)/C(C#N)=C/c1ccc(OC(=O)c2cccs2)c(OC)c1 | -38 | 1.5 | 0 | 113*
COc1ccccc1CNC(=O)C(=O)c1cn(CC(=O)N2CCOCC2)c2ccccc12 | -6 | . | . | .
COc1ccc(NS(=O)(=O)c2cc(NC(=O)[C@@H](NC(=O)c3ccccc3)C(C)C)ccc2C)cc1 | -4 | -0.33 | 8.6* | -11
COC(=O)c1sccc1NC(=O)CSc1cc(Cl)ccc1Cl | -13 | 0.79 | 9.5* | -6
CSc1nnc(-c2ccc(S(=O)(=O)N3CCCCC3)cc2)o1 | -20 | . | . | .
S=C(NCCc1ccccc1)N1CCN(Cc2ccccc2)CC1 | -10 | 0.47 | -1 | 7
Cc1ccc(S(=O)(=O)NCCC(=O)Nc2cccc(Cl)c2)cc1 | 10 | -0.2 | 3 | -10
O=C(CSc1nc2ccccc2s1)N/N=C/c1ccc(C(=O)O)cc1 | -9 | 1.1 | 10* | -7
O=C(O)C1CCC(Cn2c(SCc3cc(=O)n4cc(Cl)ccc4n3)nc3ccsc3c2=O)CC1 (stereo not drawn) | -4 | -0.2 | 9.2* | -11
SMILES | pCIP destab | Dynein cargo inh | RAM inhibit | NCF1 inh
Cc1ccc(NC(=O)CN2C(=O)/C(=C3\SC(=S)N(C4CCS(=O)(=O)C4)C3=O)c3ccccc32)cc1 (stereo not drawn) | -3 | -0.1 | 7 | 76*
CCNS(=O)(=O)c1ccc(CCC(=O)Nc2cc(Cl)ccc2Oc2ccccc2)cc1 | -7 | 2.8 | 11* | 2
CCOc1ncccc1C(=O)NC(C)CCc1ccccc1 (stereo not drawn) | -8 | . | . | .
CCCCCCC(=O)NNC(=O)c1c(O)c2ccccc2n(CC)c1=O | -10 | -0.3 | 4 | -14
COc1cc2c(cc1NC(=O)CSc1ccccc1)oc1ccccc12 | -2 | 0.54 | 11* | -49
Cc1cc(C)c(S(=O)(=O)/N=C2/C=C(Sc3ncn[nH]3)C(=O)c3ccccc32)cc1C | -21 | -6.6* | 3 | 54*

Screening data deposited in PubChem by several laboratories.
